Hits are enriched below; roughly 4.7% of the tested compounds scored in any of these assays.
MrgX1 agonist = agonists of human MrgX1 receptor | actives 0.44% (n = 310,000) | B-score at 10 µM | MrgX1-HEK293 cells, Fluo-4 calcium fluorescence, agonist mode; active compounds read high | AID 588627;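 active means calcium response B-score plate-corrected fluorescence ratio at least 3 library SD, with starting fluorescence B-score inside 5 SD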
Target sequence (Q96LB2 whole entry, looked up): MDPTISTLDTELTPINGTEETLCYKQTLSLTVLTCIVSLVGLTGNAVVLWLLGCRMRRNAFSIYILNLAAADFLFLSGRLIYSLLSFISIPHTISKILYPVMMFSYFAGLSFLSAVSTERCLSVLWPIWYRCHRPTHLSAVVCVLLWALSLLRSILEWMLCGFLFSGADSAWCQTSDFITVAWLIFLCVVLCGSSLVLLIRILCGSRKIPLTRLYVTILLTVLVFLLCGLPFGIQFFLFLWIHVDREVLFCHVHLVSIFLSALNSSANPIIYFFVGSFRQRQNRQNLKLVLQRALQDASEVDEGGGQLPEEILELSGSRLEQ
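Material – MrgX1-expressing HEK293 cells · Input – 15,000 cells seeded per well · Dosing – compound as first of three additions · Times – overnight seeding, then 1 h dark dye loading · Measured by – kinetic Fluo-4 NW fluorescence of intracellular calcium · Read-out – B-scored fluorescence response ratio · Benchmarks – positive and negative control wells on each plate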
MrgX1 antagonist = human MrgX1 receptor antagonism, primary screen. Q96LB2. MRGX1-HEK293 calcium flux, Fluo-4, BAM8-22 antagonism; active compounds read low. B-score at 10 µM. actives 1.3% (n = 310,000). AID 588676;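 active means calcium-response B-score plate-corrected more than 3 library SD below zero, starting fluorescence within 5 deviations, no agonist response on first addition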;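 further: peak minus trough fluorescence over baseline after final BAM8-22 challenge near maximal dose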
MrgX1 PAM = allosterically activates human MrgX1 receptor signaling; Q96LB2; MrgX1-HEK293, Fluo-4 calcium flux, FDSS; active compounds read high; B-score at 10 µM; actives 0.63% (n = 310,000); AID 588675;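 active means plate-corrected calcium response at least 3 library SD above typical, normal starting fluorescence, not activating the receptor alone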;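 further: compound read alongside a low EC10 to EC30 dose of BAM8-22 agonist; peak minus trough fluorescence over baseline measured at the second addition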
Cl transport mod = modulators of human KCC2 chloride dependent transport; KCC2 cells, thallium flux FluoZin-2 fluorescence; actives 2.2% (n = 190,000); Q9H2X9; B-score of Tl+ flux slope (higher = more flux/activation; lower = inhibition) at 10 µM;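 active means thallium flux slope and its plate-corrected score both differing from the plate sample mean at a set confidence after two filtering rounds, in either direction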;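 further: slope of fluorescence scaled to starting intensity during 10 to 20 s after thallium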
RGS4 block = human RGS4 inhibition; P49798; HEK293 M3R/RGS4 inducible, Fluo-4 calcium flux; active compounds read high; triggered by carbachol at its EC20; B-score at 10 µM; actives 0.45% (n = 310,000); AID 463165;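 active means B-score, a plate-corrected calcium signal, over three deviations above library mean, with baseline fluorescence within five deviations of library mean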;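 further: RGS4 expression induced by doxycycline in cells with stable M3 receptor; B-score is computed from the integrated fluorescence ratio over baseline after carbachol; higher B-score means a larger calcium signal and so more RGS4 inhibition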
Target sequence (P49798 whole entry, looked up): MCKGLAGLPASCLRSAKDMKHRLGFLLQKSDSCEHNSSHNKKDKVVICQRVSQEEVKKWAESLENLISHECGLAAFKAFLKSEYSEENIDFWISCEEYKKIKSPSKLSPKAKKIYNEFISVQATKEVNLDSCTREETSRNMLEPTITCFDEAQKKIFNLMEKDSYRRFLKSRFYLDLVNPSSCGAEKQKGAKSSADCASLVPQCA
RGS4 act = potentiators or activators of RGS4; HEK293 M3R/inducible RGS4, carbachol calcium flux Fluo4; active compounds read low; B-score at 10 µM; actives 0.92% (n = 310,000); AID 463111;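 active means B-score of the integrated calcium signal more than 4 SD below the library mean, with starting fluorescence not abnormally high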;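 further: negative B-score means reduced calcium response which marks RGS4 activation or potentiation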
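Reagent: ECmax carbachol challenge; Test system: M3R-expressing HEK293 line, RGS4 induced by doxycycline; Schedule: overnight RGS4 induction, 30 min dye load 37 °C, 20 min compound RT; Detection: calcium dye Fluo4 fluorescence; Read-out: Agonist-evoked peak-minus-minimum fluorescence over baseline, integrated ratio, B score.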
MrgX1 ant reconf = confirmation of human MrgX1 receptor antagonists; MrgX1-HEK293, BAM8-22 calcium flux, Fluo-4; active compounds read low; AID 602420; actives 19% (n = 2,300); shares compounds with MrgX1 antagonist; remaining BAM8-22 calcium response % of control (active compounds read low), % at 10 µM;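 active means remaining agonist calcium response no higher than 100% minus 3 SD of agonist-only control wells, with starting fluorescence near control levels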;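 further: agonist BAM8-22 given at a near maximal EC90 to ECmax level; peak minus minimum fluorescence divided by baseline after agonist addition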
HEK293 Ca flux = counter-screen for MrgX1 antagonists: effect in parental HEK293 cells; shares compounds with MrgX1 antagonist; Fluo-4 calcium fluorescence, FDSS; fluorescence ratio F(max-min)/F0 at 10 µM; actives 2% (n = 4,000); AID 624111;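 active means duplicate-averaged calcium fluorescence ratio at least three times the standard deviation of buffer wells, a nonspecific response in parental cells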
HEK293 Ca counter = activity in parental HEK293 cells without MrgX1; shares compounds with MrgX1 antagonist; parental HEK293 calcium flux, Fluo-4 fluorescence ratio; active compounds read high; fluorescence ratio F(max-min)/F0 at 10 µM; actives 0.4% (n = 4,000); AID 624114;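 active means calcium fluorescence ratio, averaged over duplicates, at least 3 SD of the buffer-well ratio, meaning a nonspecific response in receptor-free cells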;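 further: untransfected parental HEK293 lacking MrgX1 used as counterscreen for MrgX1 allosteric activators; fluorescence change taken during the second addition on a kinetic imager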
HEK293 Ca cntr2 = activity in parental HEK293 cells lacking MrgX1 receptor. shares compounds with MrgX1 antagonist. Fluo-4 calcium fluorescence (FDSS); active compounds read high. fluorescence ratio F(max-min)/F0 at 10 µM. actives 8.7% (n = 4,000). AID 624115;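 active means calcium fluorescence ratio at least three times the spread of buffer wells, meaning a non-specific response in parental cells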
Large screens that a line does not name were inactive (follow-up assays come after a bar, where shown).

CCN(CC)c1ccc(C(=O)NC(=S)N2CCN(Cc3ccc4c(c3)OCO4)CC2)cc1	MrgX1 antagonist -5.09, Cl transport mod 16.6 | MrgX1 ant reconf inactive | HEK293 Ca flux inactive | HEK293 Ca counter inactive | HEK293 Ca cntr2 inactive
CC(C(=O)NCc1ccccc1Cl)n1cc([N+](=O)[O-])cn1 (centres undefined)	none (no result: Cl transport mod)
COc1cccc(O)c1CN1CCC(Oc2ccc(C(=O)NCc3ccccn3)cc2)CC1	none (no result: Cl transport mod)
CCOc1ccc(OCCC(=O)N(CCC(C)C)c2c(N)n(Cc3ccccc3)c(=O)[nH]c2=O)cc1	none (no result: Cl transport mod)
O=c1[nH]c2cc(Br)cnc2nc1/C=C(\O)c1ccc(F)cc1	MrgX1 antagonist -6.95 | MrgX1 ant reconf 75.0% | HEK293 Ca flux inactive | HEK293 Ca counter inactive | HEK293 Ca cntr2 inactive
CCOc1ccc2ccccc2c1C(=O)NCC(c1ccc(N(C)C)cc1)N(C)C (centres undefined)	none (no result: Cl transport mod)
N=C1S/C(=C\c2ccc(-c3ccccc3C(=O)O)o2)C(=O)N1c1ccc2c(c1)OCO2	none (no result: MrgX1 agonist, MrgX1 antagonist, MrgX1 PAM)
Oc1ccc(Cl)cc1CNCc1ccc(C(F)(F)F)cc1	none (no result: Cl transport mod, RGS4 block, RGS4 act)
Cn1cc(CC(=O)Nc2cccc(C#N)c2)c2ccccc21	MrgX1 antagonist -4.6 (no result: Cl transport mod) | MrgX1 ant reconf inactive | HEK293 Ca flux inactive | HEK293 Ca counter inactive | HEK293 Ca cntr2 inactive
Cc1cc(C)cc(NC(=O)CCN2CCOCC2)c1	none (no result: Cl transport mod)
NC(=O)c1ccsc1NC(=O)COC(=O)Cc1cccc2ccccc12	MrgX1 antagonist -6.8 | MrgX1 ant reconf 42% | HEK293 Ca flux inactive | HEK293 Ca counter inactive | HEK293 Ca cntr2 inactive
Cc1cccc(NC(=O)N2CCC(C(=O)c3ccc(F)cc3)CC2)c1	none (no result: Cl transport mod)
O=C(CC1C(=O)NCCN1C(=O)Nc1ccccc1)Nc1cc(Cl)ccc1Cl (centres undefined)	none
Cc1cccc(NC(=S)Nc2c(C)n(C)n(-c3ccccc3)c2=O)c1C	MrgX1 antagonist -18.1 | MrgX1 ant reconf inactive | HEK293 Ca flux inactive | HEK293 Ca counter inactive | HEK293 Ca cntr2 inactive
O=C(Nc1ccccc1)c1cc(S(=O)(=O)NCc2ccncc2)ccc1Cl	none (no result: Cl transport mod)
CSc1cccc(NC(=S)N(CCC(C)C)C2CCN(C(C)C)CC2)c1	MrgX1 antagonist -6.29 | MrgX1 ant reconf inactive | HEK293 Ca flux inactive | HEK293 Ca counter inactive | HEK293 Ca cntr2 inactive
COc1ccc(N=C2NC(=O)CS2)c([N+](=O)[O-])c1	none
CC(c1ccccc1C(O)(c1ccccc1)c1ccccc1)N(C)C (centres undefined)	MrgX1 antagonist -5.4 | MrgX1 ant reconf inactive | HEK293 Ca flux inactive | HEK293 Ca counter inactive | HEK293 Ca cntr2 inactive
COCCN=C1Sc2nc3ccc(C)cc3cc2CN1Cc1ccco1	MrgX1 antagonist -5.4 | MrgX1 ant reconf inactive | HEK293 Ca flux inactive | HEK293 Ca counter inactive | HEK293 Ca cntr2 inactive
O=C(Nc1cccc(S(=O)(=O)N2CCCC2)c1)c1cccnc1	none (no result: Cl transport mod)
CCOCCCn1c(=S)[nH]c2cc(C(=O)NCCOC)ccc2c1=O	none
Cc1ccc(C(=O)NC(=S)Nc2ccc(N3CCOCC3)cc2)c(C)c1	MrgX1 antagonist -5.4 | MrgX1 ant reconf inactive | HEK293 Ca flux inactive | HEK293 Ca counter inactive | HEK293 Ca cntr2 inactive
CN(C)/C=N/c1nc(-c2ccc3c(c2)OCO3)cs1	MrgX1 antagonist -6.4 | MrgX1 ant reconf inactive | HEK293 Ca flux inactive | HEK293 Ca counter inactive | HEK293 Ca cntr2 inactive
CCOC(=O)C1=C(CC)Nc2ccccc2N=C1NC(=O)Nc1ccc(Cl)c(Cl)c1	MrgX1 antagonist -6.1 | MrgX1 ant reconf 49.8% | HEK293 Ca flux inactive | HEK293 Ca counter inactive | HEK293 Ca cntr2 inactive
N#Cc1c(-c2cccc(F)c2)cc(-c2ccccc2)nc1Br	none
O=c1[nH]c(Cc2cccc(C(F)(F)F)c2)nc2ccccc12	none (no result: Cl transport mod)
Cc1nc2nc(C)c(CCC(=O)N3CCOCC3)c(C)n2n1	MrgX1 antagonist -5.34 | MrgX1 ant reconf inactive | HEK293 Ca flux inactive | HEK293 Ca counter inactive | HEK293 Ca cntr2 67.8
COc1ccc(/C=C2\Sc3ccc(C(=O)NCCCN4CCCC4)cc3N(C)C2=O)cc1OC	none (no result: Cl transport mod)
Cc1nc(CS(=O)(=O)c2ccccn2)sc1C(=O)NNC(=O)c1ccccc1	none
NC(=O)CC(NC(=O)c1ccc(Br)cc1)c1ccc(NC2CCCCC2)c([N+](=O)[O-])c1 (centres undefined)	none (no result: Cl transport mod)
O=C(Nc1ccc(F)cc1)Nc1cc(OCC(F)(F)F)cc(OCC(F)(F)F)c1	MrgX1 antagonist -6 | MrgX1 ant reconf 62% | HEK293 Ca flux inactive | HEK293 Ca counter inactive | HEK293 Ca cntr2 inactive
CN=c1nc(-c2ccccc2)n(-c2ccccc2)s1	MrgX1 antagonist -4.89 (no result: Cl transport mod, RGS4 block, RGS4 act) | MrgX1 ant reconf inactive | HEK293 Ca flux inactive | HEK293 Ca counter inactive | HEK293 Ca cntr2 inactive
COc1cc(/C=N/n2c(-c3ccc4c(c3)NC(=O)CO4)csc2=Nc2cccc(C)c2)ccc1O	none
O=[N+]([O-])c1ccc(CN2CCN(c3ccc([N+](=O)[O-])cc3)CC2)cc1	none (no result: Cl transport mod)
O=C(COc1ccccc1)OCC(=O)N1CCCc2ccccc21	MrgX1 antagonist -6.15 (no result: Cl transport mod) | MrgX1 ant reconf inactive | HEK293 Ca flux inactive | HEK293 Ca counter inactive | HEK293 Ca cntr2 inactive
CC(NC(=O)Cn1cnnn1)C12CC3CC(CC(C3)C1)C2 (centres undefined)	MrgX1 antagonist -6.79 (no result: Cl transport mod) | MrgX1 ant reconf inactive | HEK293 Ca flux inactive | HEK293 Ca counter inactive | HEK293 Ca cntr2 inactive
CN(CCCNC(=O)c1cc2c(=O)[nH]c3ccccc3c2n1C)Cc1ccccc1	MrgX1 antagonist -5.7 | MrgX1 ant reconf inactive | HEK293 Ca flux inactive | HEK293 Ca counter inactive | HEK293 Ca cntr2 inactive
COc1ccc(CNC(=O)CSc2nnnn2-c2ccccc2)cc1	MrgX1 antagonist -9.9 | MrgX1 ant reconf inactive | HEK293 Ca flux inactive | HEK293 Ca counter inactive | HEK293 Ca cntr2 inactive
Cc1ccc(C)c(S(=O)(=O)C(C#N)c2nc3ccccc3nc2N2CC(C)OC(C)C2)c1 (centres undefined)	MrgX1 antagonist -7.42 | MrgX1 ant reconf 81.4% | HEK293 Ca flux inactive | HEK293 Ca counter inactive | HEK293 Ca cntr2 55.8

Screening results as filed in PubChem.
